Measurements: ChEMBL document CHEMBL1795267, “Synthesis of enantiomerically pure D- and L-bicyclo[3.1.0]hexenyl carbanucleosides and their antiviral evaluation” (Bioorg Med Chem, 2011)
Values after ≈ are worked out from the molar mass of the structure shown. Active and inactive are the calls of the source. No cut-off for these calls is given here.

Columns and labels:
[1] = Selectivity index, ratio of CC50 for human MT4 cells to IC50 for HIV1 3B; type: functional
Outline: (§1)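 Uninfected MT-4 cells (1.0×10^5 cells/mL) were cultured for 5 days at 37 °C with compound in parallel with the infected cultures. Viability was read by MTT (1.5 h with MTT, formazan dissolved in acidic 2-propanol, absorbance at 540/690 nm). CC50 is the concentration reducing viability of uninfected cells by 50%. Index = CC50/IC50 against the HIV-1 IIIB or HIV-2 ROD MT-4 assay.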

[2] = tested on: Human immunodeficiency virus 1; experiment: Antiviral activity against HIV1 3B infected in human MT4 cells […] with HTLV1 assessed as reduction in virus induced cytopathicity measured 5 days post infection by MTT assay; type: functional, organism-based; details: Human immunodeficiency virus 1, 3B, MT4, 120 h
Outline: (§2)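 MT-4 cells (HTLV-1-carrying human T cells; RPMI-1640, 10% FBS, 2 mM L-glutamine) infected with cell-free HIV-1 IIIB or HIV-2 ROD at 100 TCID50/mL for 1.5 h at 37 °C, then plated at 1.0×10^5 cells/mL with serial compound dilutions (DMSO stock, at most 0.5% DMSO final) in triplicate. Cultured 5 days at 37 °C. Virus-induced cytopathicity read by MTT. IC50 is the concentration giving 50% protection.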

MT4 = experiment: Toxicity against human MT4 cells by MTT assay; type: cell-based
Outline: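 Uninfected MT-4 cells (HTLV-1-carrying T4+ line) at 1.0×10^5 cells/mL in RPMI-1640/10% FBS, gentamycin, 2 mM L-glutamine, run in triplicate alongside infected cultures for 5 days at 37 °C, 5% CO2. Compounds were diluted from DMSO, final DMSO ≤0.5%. Read by MTT (1.5 h), formazan dissolved in acidic 2-propanol, A540/690. CC50 is the concentration reducing viability by 50%.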

[3] = Selectivity index, ratio of CC50 for human MT4 cells to IC50 for HIV2 ROD; type: functional; outline: as §1
[4] = tested on: Human immunodeficiency virus 2; experiment: Antiviral activity against HIV2 ROD infected in human MT4 cells assessed as reduction in virus induced cytopathicity measured 5 days post infection by MTT assay; type: functional, organism-based; details: Human immunodeficiency virus 2, ISOLATE ROD, MT4, 120 h; outline: as §2
Poliovirus 3 = experiment: Antiviral activity against Human poliovirus 3 up to 100 ug/mL; type: functional, organism-based
Coxsackievirus B1 = experiment: Antiviral activity against Coxsackie virus B1 up to 100 ug/mL; type: functional, organism-based
Coxsackievirus B3 = experiment: Antiviral activity against Coxsackie virus B3 up to 100 ug/mL; type: functional, organism-based
Feline coronavirus = experiment: Antiviral activity against Feline coronavirus WSU up to 100 ug/mL; type: functional, organism-based
Influenza A virus [5] = experiment: Antiviral activity against influenza A virus H1N1 Taiwan up to 100 ug/mL; type: functional, organism-based
Influenza A virus [6] = experiment: Antiviral activity against Influenza A virus H3N2 Johannesburg up to 100 ug/mL; type: functional, organism-based
[7] = tested on: Feline infectious peritonitis virus; experiment: Antiviral activity against Feline infectious peritonitis virus WSU up to 100 ug/mL; type: functional
Human alphaherpesvirus 2 = experiment: Antiviral activity against HSV2; type: functional, organism-based
Influenza B virus = experiment: Antiviral activity against influenza B virus Panama up to 100 ug/mL; type: functional, organism-based

Structure (SMILES)	Ratio CC50/IC50 [1]	IC50 [2] [µg/mL]	CC50 (MT4) [µg/mL]	Ratio CC50/IC50 [3]	IC50 [4] [µg/mL]	inhibition (Poliovirus 3)	inhibition (Coxsackievirus B1)	inhibition (Coxsackievirus B3)	inhibition (Feline coronavirus)	inhibition (Influenza A virus [5])	inhibition (Influenza A virus [6])	inhibition [7]	IC50 (Human alphaherpesvirus 2) [µg/mL]	inhibition (Influenza B virus)
Nc1ccn([C@H]2C=C[C@]3(CO)C[C@H]23)c(=O)n1	<1	> 61.8	61.8 (≈ 282 µM)	<1	> 61.8	inactive	inactive	inactive	–	–	–	–	–	–
Nc1ccn([C@H]2CC[C@@H](CO)O2)c(=O)n1 [ZALCITABINE]	248.73	0.043 (≈ 0.204 µM)	10.66 (≈ 50.5 µM)	266.7	0.04 (≈ 0.189 µM)	–	–	–	–	–	–	–	–	–
Nc1ncnc2c1ncn2[C@H]1C=C[C@]2(CO)C[C@H]12	>2.47	40.5 (≈ 166 µM)	> 100	–	–	inactive	inactive	inactive	–	–	–	–	–	–
Nc1ncnc2c1ncn2[C@@H]1C=C[C@@]2(CO)C[C@@H]12	–	> 100	–	–	> 100	inactive	inactive	inactive	–	–	–	–	–	–
Nc1nc(O)c2ncn([C@@H]3C=C[C@@]4(CO)C[C@@H]34)c2n1	–	> 100	> 100	–	> 100	inactive	inactive	inactive	–	–	–	–	–	–
Cc1cn([C@@H]2C=C[C@@]3(CO)C[C@@H]23)c(=O)[nH]c1=O	>85.09	1.18 (≈ 5.02 µM)	> 100	>44.05	2.27 (≈ 9.69 µM)	inactive	inactive	inactive	inactive	inactive	inactive	inactive	59.2 (≈ 253 µM)	inactive
O=c1ccn([C@@H]2C=C[C@@]3(CO)C[C@@H]23)c(=O)[nH]1	–	> 100	–	–	–	inactive	inactive	inactive	–	–	–	–	–	–
Nc1ccn([C@@H]2C=C[C@@]3(CO)C[C@@H]23)c(=O)n1	–	> 100	> 100	–	> 100	inactive	inactive	inactive	–	–	–	–	–	–
O=c1nc(O)ccn1[C@H]1C=C[C@]2(CO)C[C@H]12	–	> 100	> 100	–	> 100	inactive	inactive	inactive	–	–	–	–	–	–
Cc1cn([C@H]2C=C[C@]3(CO)C[C@H]23)c(=O)[nH]c1=O	263	0.033 (≈ 0.141 µM)	8.558 (≈ 36.5 µM)	76	0.112 (≈ 0.478 µM)	inactive	inactive	inactive	–	–	–	–	–	–
O=c1[nH]cnc2c1ncn2[C@H]1CC[C@@H](CO)O1 [DIDANOSINE]	>43.29	2.31 (≈ 9.78 µM)	> 100	>17.38	5.76 (≈ 24.4 µM)	–	–	–	–	–	–	–	–	–
